Data as given in ChEMBL document CHEMBL4732100, “Water-soluble inhibitors of ABCG2 (BCRP) - A fragment-based and computational approach” (Eur J Med Chem, 2021).
In brackets after ≈: the same amount, converted by molar mass.

Experiments:
[1] = molecular target: ATP-dependent translocase ABCB1 (Homo sapiens, UniProt P08183); experiment: Inhibition of ABCB1 in human KB-V1 cells assessed as accumulation of substrate calcein-AM stain measured after 10 mins by fluorometric microplate reader assay; format: cell-based
Sequence of ATP-dependent translocase ABCB1 (P08183 whole entry): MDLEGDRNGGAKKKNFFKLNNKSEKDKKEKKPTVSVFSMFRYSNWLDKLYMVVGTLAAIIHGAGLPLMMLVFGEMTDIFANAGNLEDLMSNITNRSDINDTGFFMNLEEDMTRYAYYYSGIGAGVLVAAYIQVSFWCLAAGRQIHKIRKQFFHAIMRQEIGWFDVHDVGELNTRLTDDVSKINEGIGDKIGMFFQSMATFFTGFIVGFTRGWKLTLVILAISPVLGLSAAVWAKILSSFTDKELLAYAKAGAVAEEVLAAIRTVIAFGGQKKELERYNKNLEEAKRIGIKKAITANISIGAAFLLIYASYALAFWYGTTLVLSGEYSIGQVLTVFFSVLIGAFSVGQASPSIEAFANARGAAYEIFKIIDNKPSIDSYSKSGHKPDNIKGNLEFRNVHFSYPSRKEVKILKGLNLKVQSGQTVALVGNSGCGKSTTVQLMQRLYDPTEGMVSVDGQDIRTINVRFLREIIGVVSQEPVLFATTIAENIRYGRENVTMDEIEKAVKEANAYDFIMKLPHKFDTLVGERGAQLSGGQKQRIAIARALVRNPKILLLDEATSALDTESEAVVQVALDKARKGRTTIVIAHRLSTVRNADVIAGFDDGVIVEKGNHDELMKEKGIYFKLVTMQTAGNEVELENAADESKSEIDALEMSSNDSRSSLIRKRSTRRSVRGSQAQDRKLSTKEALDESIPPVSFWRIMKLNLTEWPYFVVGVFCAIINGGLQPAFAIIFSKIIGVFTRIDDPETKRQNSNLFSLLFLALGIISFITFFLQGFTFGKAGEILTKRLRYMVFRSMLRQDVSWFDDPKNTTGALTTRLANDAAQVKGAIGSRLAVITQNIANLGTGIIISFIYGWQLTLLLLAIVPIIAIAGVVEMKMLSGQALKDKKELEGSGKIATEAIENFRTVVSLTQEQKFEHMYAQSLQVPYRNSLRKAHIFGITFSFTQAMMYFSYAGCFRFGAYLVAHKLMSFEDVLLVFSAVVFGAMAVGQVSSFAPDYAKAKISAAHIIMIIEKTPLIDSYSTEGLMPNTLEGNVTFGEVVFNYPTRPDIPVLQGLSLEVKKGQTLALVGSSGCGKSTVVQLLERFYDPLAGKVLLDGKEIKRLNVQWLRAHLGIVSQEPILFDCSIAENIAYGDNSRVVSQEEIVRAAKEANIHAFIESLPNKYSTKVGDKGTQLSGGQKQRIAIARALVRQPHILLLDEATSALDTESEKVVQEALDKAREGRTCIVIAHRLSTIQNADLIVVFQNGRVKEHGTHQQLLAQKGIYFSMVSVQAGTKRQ
Method in brief: (§1)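 KB-V1 cells (ABCB1-overexpressing KB variant) kept under 330 nM vinblastine. Calcein-AM accumulation read by fluorescence after intracellular cleavage to calcein. Compounds tested up to 100 µM. Inhibition is normalized to 10 µM tariquidar set to 100% (Imax). Mean ± SEM from ≥3 experiments in triplicate.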

[2] = system: MDCK-MRP1; experiment: Inhibition of human ABCC1 expressed in MDCK-MRP1 cells assessed as accumulation of substrate calcein-AM stain at 30 uM measured after 1 hr by fluorometric microplate reader assay relative to Reversan; format: cell-based; conditions: Canis lupus familiaris
Method in brief: (§2)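 MDCK.2 cells transfected with human ABCC1 (MDCK.2-MRP1), trypsinized with 2X trypsin/EDTA for 30 min. Calcein-AM accumulation measured fluorometrically. Compounds tested up to 100 µM. Inhibition is normalized to 30 µM reversan set to 100% (Imax). Mean ± SEM from ≥3 experiments in triplicate.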

[3] = Kinetic solubility of compound in PBS at pH 7.4 measured after 2 hrs by turbidimetric measurement; conditions: read-out: Kinetic_solubility
[4] = Inhibition of human ABCC1 expressed in MDCK-MRP1 cells assessed as accumulation of substrate calcein-AM stain measured after 1 hr by fluorometric microplate reader assay; format: cell-based, Canis lupus familiaris; method in brief: as §2
[5] = molecular target: ABCB1 (Homo sapiens, UniProt P08183); experiment: Inhibition of ABCB1 in human KB-V1 cells assessed as accumulation of substrate calcein-AM stain at 10 uM measured after 10 mins by fluorometric microplate reader assay relative to Tariquidar; format: cell-based; conditions: probe calcein-AM, read-out: Imax; method in brief: as §1
Sequence of ABCB1 (P08183 whole entry): as above

[6] = molecular target: T1, Broad substrate specificity ATP-binding cassette transporter ABCG2 (Homo sapiens, UniProt Q9UNQ0); experiment: Inhibition of human ABCG2 in human MCF7/Topo cells assessed as accumulation of substrate Hoechst […] stain measured after 2 hrs by fluorometric microplate reader assay; format: cell-based
T1 sequence (Q9UNQ0 whole entry): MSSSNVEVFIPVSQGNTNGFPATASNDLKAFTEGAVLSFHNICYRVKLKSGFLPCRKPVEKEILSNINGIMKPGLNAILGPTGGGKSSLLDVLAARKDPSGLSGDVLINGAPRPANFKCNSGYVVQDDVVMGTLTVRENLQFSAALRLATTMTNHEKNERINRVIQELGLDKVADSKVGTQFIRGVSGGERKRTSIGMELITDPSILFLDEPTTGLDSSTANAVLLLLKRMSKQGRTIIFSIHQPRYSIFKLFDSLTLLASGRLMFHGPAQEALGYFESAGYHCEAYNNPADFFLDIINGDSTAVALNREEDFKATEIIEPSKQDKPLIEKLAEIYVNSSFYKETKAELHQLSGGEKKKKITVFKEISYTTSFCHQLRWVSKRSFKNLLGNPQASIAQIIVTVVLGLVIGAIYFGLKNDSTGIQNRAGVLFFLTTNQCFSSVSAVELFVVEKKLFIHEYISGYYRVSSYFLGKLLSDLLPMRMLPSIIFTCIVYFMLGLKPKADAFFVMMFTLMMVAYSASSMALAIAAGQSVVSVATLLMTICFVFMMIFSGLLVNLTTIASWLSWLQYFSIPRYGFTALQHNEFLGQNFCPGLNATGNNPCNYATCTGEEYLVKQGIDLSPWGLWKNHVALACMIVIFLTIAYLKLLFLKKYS

[7] = Cytotoxicity against human MCF7/Topo cells assessed as inhibition of cell proliferation at 1 uM measured by crystal violet based microplate reader assay
Method in brief: (§3)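 MCF-7/Topo cells grown in DMEM/High with 2% (v/v) 200 mM L-glutamine and 10% FCS at 37 °C, 5% CO2, kept under 550 nM topotecan. Long-term incubation with inhibitor. Value given as corrected T/C = (T−C0)/(C−C0)·100 from absorbance; cytocidal effect (T−C0)/C0·100 when T<C0. Mean ± SEM of two to three experiments, each in octuplicate.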

[8] = molecular target: T2, ABCG2 (Homo sapiens, UniProt Q9UNQ0); experiment: Inhibition of human ABCG2 in human MCF7/Topo cells assessed as accumulation of substrate Hoechst […] stain at 10 uM measured after 2 hrs by fluorometric microplate reader assay relative to FTC; format: cell-based; conditions: read-out: Imax
T2 sequence (Q9UNQ0 whole entry): T1 sequence (Q9UNQ0 whole entry)

[9] = Thermodynamic solubility of compound in PBS at pH 7.4 […] by shake-flask method; format: physicochemical; conditions: buffer
[10] = Stability of compound in human plasma at 200 uM measured up to 24 hrs by HPLC-MS analysis; format: ADME, cell-free
Method in brief: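 Compound from 10 mM DMSO stock incubated in human CPD plasma at 37 °C for up to 24 h. Samples filtered (0.2 µm). Analyzed by RP-HPLC on a C8 column with acetonitrile/0.05% aq TFA gradient 20:80→95:5 over 12 min and UV detection at 220 nm. HPLC-MS run at 0 h and 24 h.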

[11] = molecular target: T2, ABCG2; experiment: Substrate activity at ABCG2 in human MCF7/Topo cells assessed as increase in ATPase activity measured after 1 hr by colorimetric assay relative to sulfasalazine; format: cell-based; conditions: read-out: Imax
Method in brief: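 Membranes prepared from MCF-7/Topo cells: homogenized in TMEP buffer pH 7 with protease inhibitors, 500 g spin, then 100,000 g for 1 h. Released inorganic phosphate read by molybdenum blue reaction. Basal activity set to 0% and 30 µM sulfasalazine to 100%. Concentration-response data; mean ± SEM of ≥3 experiments in triplicate.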

[12] = Cytotoxicity against human MCF7/Topo cells assessed as inhibition of cell proliferation at 10 uM measured by crystal violet based microplate reader assay; method in brief: as §3

IC50 ([1]; kb-v1) | solubility kinetic at 2 h [3] [µM] | IC50 ([4]; read-out: IC50) [nM] | Emax at 10 min, 10 µM [5] [%] | IC50 ([1]; read-out: IC50) [nM] | IC50 ([6]; read-out: IC50) [nM] | Emax at 2 h, 10 µM [8] [%] | Therm_solubility [9] [µM] | IC50 [4] | Stabilty [10] | Emax at 1 h [11] [%] | IC50 ([6]; mcf7/topo) | Structure (SMILES) | Imax [2] [%] | Activity [7] | Activity [12]
Not Active |  |  |  |  |  |  |  |  |  |  |  | COC(=O)c1ccc(-c2cn(-c3ccc(CCN4CCc5cc(OC)c(OC)cc5C4)cc3)nn2)cc1NC(=O)c1ccc2ccccc2n1 |  |  | 
 | 10 (≈ 5.02 µg/mL) | 2080 | 92 | 1340 | 312 | 95 | 0.999 |  |  |  |  | CCC(=O)c1ccc(-c2cn(CCN3CCOCC3)nn2)cc1NC(=O)c1cc(=O)c2ccccc2o1 | 66 | Non-Toxic | 
Not Active |  |  |  |  | 1920 | 86 |  | Not Active |  |  |  | COC(=O)c1ccc(Br)cc1NC(=O)c1ccc2ccccc2n1 |  |  | 
Not Active | 3 (≈ 1.17 µg/mL) |  |  |  | 447 | 91 | < 0.1 | Not Active |  |  |  | Cc1ccc(-c2cn(CCO)nn2)c(NC(=O)c2cc(=O)c3ccccc3o2)c1 |  |  | 
Not Active | 10 (≈ 4.02 µg/mL) |  |  |  | 140 | 91 | 0.109 | Not Active |  |  |  | COC(=O)c1ccc(Br)cc1NC(=O)c1cc(=O)c2ccccc2o1 |  |  | 
Not Active | 7 (≈ 3.1 µg/mL) |  |  |  | 109 | 103 | 1.228 | Not Active | Stable | 29 |  | Cc1ccc(-c2cn(CCN3CCCC3)nn2)c(NC(=O)c2cc(=O)c3ccccc3o2)c1 |  |  | 
 | 3 (≈ 1.89 µg/mL) |  | > 19 | > 9970 | 166 | 81 | 0.445 | Not Active |  |  |  | CCC(=O)c1ccc(-c2cn(-c3ccc(CCN4CCc5cc(OC)c(OC)cc5C4)cc3)nn2)cc1NC(=O)c1cccc(C)n1 |  |  | 
Not Active | 10 (≈ 6.62 µg/mL) |  |  |  | 70 | 91 | < 0.1 | Not Active |  |  |  | CCC(=O)c1ccc(-c2cn(-c3ccc(CCN4CCc5cc(OC)c(OC)cc5C4)cc3)nn2)cc1NC(=O)c1cccc([N+](=O)[O-])n1 |  |  | 
Not Active | 10 (≈ 4.46 µg/mL) |  |  |  |  |  |  | Not Active |  |  | Not Active | CCC(=O)c1ccc(-c2cn(CC(=O)O)nn2)cc1NC(=O)c1cc(=O)c2ccccc2o1 |  |  | 
Not Active | 30 (≈ 14.6 µg/mL) |  |  |  | 158 | 70 | 1.483 | Not Active |  |  |  | CCC(=O)c1ccc(-c2cn(CCN3CCCC3)nn2)cc1NC(=O)c1cc(=O)c2ccccc2o1 |  |  | 
 | 3 (≈ 1.3 µg/mL) | > 1960 | > 41 | > 2290 | > 1100 | > 71 | 0.575 |  |  |  |  | CCC(=O)c1ccc(-c2cn(CCO)nn2)cc1NC(=O)c1cc(=O)c2ccccc2o1 | > 33 |  | 
Not Active | 3 (≈ 2 µg/mL) |  |  |  | 249 | 70 | < 0.1 | Not Active |  |  |  | CCC(=O)c1ccc(-c2cn(-c3ccc(CCN4CCc5cc(OC)c(OC)cc5C4)cc3)nn2)cc1NC(=O)c1ccc2ccccc2c1 |  |  | 
Not Active | 1 (≈ 0.651 µg/mL) |  |  |  | 116 | 95 | < 0.1 | Not Active |  |  |  | CCC(=O)c1ccc(-c2cn(-c3ccc(CCN4CCc5cc(OC)c(OC)cc5C4)cc3)nn2)cc1NC(=O)c1cccc(Cl)n1 |  |  | 
 | 3 (≈ 1.94 µg/mL) |  | > 13 | > 2780 | 116 | 68 | 0.119 | Not Active |  |  |  | CCC(=O)c1ccc(-c2cn(-c3ccc(CCN4CCc5cc(OC)c(OC)cc5C4)cc3)nn2)cc1NC(=O)c1ccc(OC)cn1 |  |  | 
Not Active | 10 (≈ 6.32 µg/mL) |  |  |  | 82 | 75 | < 0.1 | Not Active |  |  |  | CCC(=O)c1ccc(-c2cn(-c3ccc(CCN4CCc5cc(OC)c(OC)cc5C4)cc3)nn2)cc1NC(=O)c1cccc(N)n1 |  |  | 
Not Active | 7 (≈ 4.7 µg/mL) |  |  |  | 180 | 63 | < 0.1 | Not Active |  |  |  | CCC(=O)c1ccc(-c2cn(-c3ccc(CCN4CCc5cc(OC)c(OC)cc5C4)cc3)nn2)cc1NC(=O)c1ccc2c(n1)CCCC2 |  |  | 
Not Active | 3 (≈ 2 µg/mL) |  |  |  |  |  | 0.078 |  |  |  |  | CCC(=O)c1ccc(-c2cn(-c3ccc(CCN4CCc5cc(OC)c(OC)cc5C4)cc3)nn2)cc1NC(=O)c1ccc2ccccc2n1 |  |  | 
Not Active | 7 (≈ 4.53 µg/mL) |  |  |  | 322 | 92 | < 0.1 | Not Active |  |  |  | CCC(=O)c1ccc(-c2cn(-c3ccc(CCN4CCc5cc(OC)c(OC)cc5C4)cc3)nn2)cc1NC(=O)c1cccc(OC)n1 |  | Non-Toxic | 
Not Active |  |  |  |  | 3610 | 41 |  | Not Active |  |  |  | COc1cc2c(cc1OC)CN(CCc1ccc(-n3cc(-c4ccccc4)nn3)cc1)CC2 |  |  | 
 | 10 (≈ 4.6 µg/mL) | > 1470 | > 13 | > 1600 | 188 | 108 | 1.144 |  |  | 46 |  | Cc1ccc(-c2cn(CCN3CCOCC3)nn2)c(NC(=O)c2cc(=O)c3ccccc3o2)c1 | > 22 |  | Non-Toxic
Not Active | 7 (≈ 4.79 µg/mL) |  |  |  | 80 | 65 | 0.149 | Not Active |  |  |  | CCC(=O)c1ccc(-c2cn(-c3ccc(CCN4CCc5cc(OC)c(OC)cc5C4)cc3)nn2)cc1NC(=O)c1cc(=O)c2ccccc2o1 |  |  | 
 | 7 (≈ 4.43 µg/mL) |  | > 14 | > 18500 | 328 | 75 | 0.855 | Not Active |  |  |  | CCC(=O)c1ccc(-c2cn(-c3ccc(CCN4CCc5cc(OC)c(OC)cc5C4)cc3)nn2)cc1NC(=O)c1cccc(O)n1 |  |  | 
Not Active | 7 (≈ 4.59 µg/mL) |  |  |  | 120 | 78 | < 0.1 | Not Active |  |  |  | CCC(=O)c1ccc(-c2cn(-c3ccc(CCN4CCc5cc(OC)c(OC)cc5C4)cc3)nn2)cc1NC(=O)c1cc2ccccc2o1 |  |  | 
